What was measured:
[1] = test system: Mus musculus; test: Effective dose required to inhibit the Locomotor activity in mouse after ip administration.; type: functional
[2] = target: D(1A) dopamine receptor (Rattus norvegicus, UniProt P18901); test: In vitro binding affinity towards dopamine receptor D1 in rat striatal membrane using [3H]-SCH- 23390; type: cell membranes, Striatum
How it was run: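 Dopamine D1 binding in rat striatal membranes with the selective D1 antagonist [3H]SCH23390. IC50 comes from four or five compound concentrations, each run in triplicate, fitted by nonlinear regression.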

[3] = test system: Rattus norvegicus; test: Effective dose required to inhibit the Locomotor activity in Rat after po administration.; type: functional
[4] = test system: Rattus norvegicus; test: Values for the reversal of the increase in DOPA levels in the striatum of GBL-treated rats after ip administration; type: functional
How it was run: (§1)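 Male Long-Evans rats received test compound ip 1 h before sacrifice, GBL 750 mg/kg ip 30 min before, and NSD 1015 100 mg/kg ip 25 min before. Striatal DOPA was quantified by HPLC with electrochemical detection, n = 4 or 5 rats. ED50 (95% CI) is the dose reversing the GBL-induced DOPA rise.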

[5] = organism: Rattus norvegicus; test: Compound was tested for effect on brain DOPA synthesis in the striatum of NSD 1015 rat; type: functional
How it was run: (§2)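 Rats were dosed with NSD 1015 at 100 mg/kg ip 25 min before sacrifice and received no GBL. Test compound was given ip 1 h before sacrifice. Striatal DOPA was measured by HPLC with electrochemical detection and expressed as percent of control, n = 4 rats. Significance was set at p < 0.05 vs control.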

[6] = test system: Rattus norvegicus; test: Compound was tested for inhibition of locomotor activity after sc administration in rat; type: functional
How it was run: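 Spontaneous exploratory locomotor activity in rats after sc dosing. […] 5-12 animals were used per dose.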

[7] = test system: Rattus norvegicus; test: Percentage inhibition of DA neural firing after administration the compound at a dose of 2.5 mg/Kg through ip route in rats.; type: functional; details: for inhibition in vivo at 2.5 mg/kg: Rattus norvegicus, ip
[8] = test system: Rattus norvegicus; test: Compound was tested for stimulation of locomotor activity after sc administration in rat; type: functional
[9] = Minimal effective oral dose that induced EPS signs in at least one squirrel monkey upon peroral administration.; type: functional, Cercopithecidae
[10] = Compound was tested for inhibition of Sidman conditioned avoidance in squirrel monkeys upon peroral administration; type: functional; details: po
How it was run: (§3)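 Sidman avoidance in squirrel monkeys with oral dosing. ED50 (95% CL) is derived from three doses, with four animals tested per dose.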

[11] = test system: Rattus norvegicus; test: Dose to effect on Brain DOPA synthesis upon ip administration.; type: functional; how it was run: as §2
[12] = target: D(2) dopamine receptor (Rattus norvegicus) (UniProt P61169); test: Compound at 10E-5 M was tested in vitro for binding affinity towards dopamine receptor D2 in rat striatal membrane by using [3H]spiperone as radioligand; type: cell membranes; details: Striatum
[13] = target: D(2) dopamine receptor (Rattus norvegicus, UniProt P61169); test: Binding affinity towards dopamine receptor D2 in rat striatal membrane using [3H]spiperone; type: cell membranes, Striatum
[14] = test system: Rattus norvegicus; test: Effective dose for the reversal of the increase in DOPA levels in the striatum of GBL-treated rats after ip administration; type: functional
How it was run: as §1, with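 “got” for “received”, “before” for “before,”, “measured” for “quantified”, “rise; percent reversal at a single test dose is given otherwise.” for “rise.”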

[15] = test system: Rattus norvegicus; test: Effective dose required to inhibit the Locomotor activity in rat after po administration.; type: functional
How it was run: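 Inhibition of spontaneous locomotor activity in rats after oral dosing. ED50 is generated from four to six doses, with 5-12 animals per dose.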

[16] = test system: Rattus norvegicus; test: Values for the reversal of the increase in DOPA levels in the striatum of GBL-treated rats after ip administration of 10 mg/Kg; type: functional
How it was run: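 Male Long-Evans rats were given the compound ip at 10 mg/kg 1 h before sacrifice. GBL (750 mg/kg ip) was given 30 min and NSD 1015 (100 mg/kg ip) 25 min before sacrifice. Striatal DOPA was measured by HPLC with electrochemical detection. The value is the percent reversal of the GBL-induced DOPA increase; n = 4 or 5 rats.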

[17] = test system: Rattus norvegicus; test: Percentage inhibition of DA neural firing after administration the compound at a dose of 0.25 mg/kg through ip route in rats.; type: functional; details: route intraperitoneal
[18] = Compound was tested for inhibition of Sidman conditioned avoidance in squirrel monkeys upon peroral administration.; type: functional; details: Cercopithecidae, po; how it was run: as §3
[19] = organism: Rattus norvegicus; test: The compound was tested for effect on brain DOPA synthesis in the striatum of NSD 1015 rat; type: functional; how it was run: as §2
[20] = Mus musculus, ip, read-out: ED50
[21] = Rattus norvegicus, po, read-out: ED50
[22] = Rattus norvegicus, sc, read-out: ED50

Sequence of D(2) dopamine receptor (Rattus norvegicus) (P61169 whole entry): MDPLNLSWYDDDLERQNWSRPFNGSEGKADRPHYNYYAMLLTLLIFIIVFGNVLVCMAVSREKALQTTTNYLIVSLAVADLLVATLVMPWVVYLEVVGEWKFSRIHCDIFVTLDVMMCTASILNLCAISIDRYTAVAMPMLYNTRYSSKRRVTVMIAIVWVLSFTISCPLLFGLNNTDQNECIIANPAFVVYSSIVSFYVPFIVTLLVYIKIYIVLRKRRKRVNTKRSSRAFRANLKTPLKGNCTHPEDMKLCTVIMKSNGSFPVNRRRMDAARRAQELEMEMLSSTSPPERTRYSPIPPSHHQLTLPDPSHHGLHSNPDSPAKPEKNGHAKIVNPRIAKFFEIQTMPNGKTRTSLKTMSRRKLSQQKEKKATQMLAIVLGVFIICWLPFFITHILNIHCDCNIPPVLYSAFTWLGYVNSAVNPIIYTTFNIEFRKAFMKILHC
Sequence of D(1A) dopamine receptor (P18901 whole entry): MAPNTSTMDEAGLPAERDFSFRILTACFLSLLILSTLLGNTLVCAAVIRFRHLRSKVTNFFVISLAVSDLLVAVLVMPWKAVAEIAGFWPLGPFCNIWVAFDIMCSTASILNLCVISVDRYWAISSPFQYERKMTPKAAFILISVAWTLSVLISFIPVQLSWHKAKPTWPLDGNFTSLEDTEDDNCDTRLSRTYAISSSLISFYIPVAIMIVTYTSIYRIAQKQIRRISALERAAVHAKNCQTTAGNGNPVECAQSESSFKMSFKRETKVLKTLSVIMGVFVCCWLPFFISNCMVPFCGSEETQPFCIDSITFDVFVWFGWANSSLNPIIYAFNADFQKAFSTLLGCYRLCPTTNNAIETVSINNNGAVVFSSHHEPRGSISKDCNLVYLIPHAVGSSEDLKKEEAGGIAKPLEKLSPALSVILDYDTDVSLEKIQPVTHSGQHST
Sequence of D(2) dopamine receptor (P61169 whole entry): as the sequence (P61169 whole entry) above

With `CCCN1CCCC2c3nc(N)sc3CCC21` (stereo in doubt; 28) [listing 1 of 2 here] the ED50 [1] was over 30 mg/kg.

`CCCN1CCC2=C(CCc3sc(N)nc32)C1` showed an ED50 [1, 20] of 18.8 mg/kg and an IC50 [2] of 10 µM.

For `CCCN1CCC=C2c3nc(N)sc3CCC21` (racemic), the ED50 [3, 21] was 18.9 mg/kg, the ED50 [4] was 4 mg/kg and the Control [5] was 63%. The ED50 [6, 22] was 0.9 mg/kg, the inhibition in vivo at 2.5 mg/kg [7] was 100% and the ED50 [8, 22] was 14.5 mg/kg. For the same compound, the “EPS MED” value [9] was over 10 mg/kg, the ED50 [1, 20] was 9.4 mg/kg and the ED50 [10] was 11.2 mg/kg. It also gave a Dose [11] of 5 mg/kg and an IC50 [2] of over 10 µM.

`CCCN1CCC=C2c3nc(N)sc3CCCC21` (stereo not drawn) showed an ED50 [3, 21] of over 30 mg/kg, an inhibition [12] of 18% and an ED50 [1, 20] of over 20 mg/kg.

`CCCN1CCCC2c3nc(N)sc3CCCC21` (stereo not drawn) gave an inhibition [12] of 10% and an ED50 [1, 20] of over 30 mg/kg.

For `CSc1ccc2c(c1)N(CCC1CCCCN1C)c1ccccc1S2` (stereo not drawn) [THIORIDAZINE], the “EPS MED” value [9] was under 2.5 mg/kg and the ED50 [10] was 3.9 mg/kg.

Compound `Nc1nc2c(s1)CCC1NCCCC21` (stereo in doubt; 26) [listing 1 of 2 here] has an ED50 [1, 20] of over 30 mg/kg.

In the case of `CCCN1CC=C2c3nc(N)sc3CCC2C1` (stereo not drawn), the ED50 [1, 20] is reported as over 30 mg/kg and the IC50 [2] is reported as over 10 µM.

Compound `CCCN1CCC=C(c2csc(N)n2)C1` has an IC50 [13] of 0.574 µM, an ED50 [14] of 1.3 mg/kg and an inhibition in vivo at 2.5 mg/kg [7] of 100%. The ED50 [15] was 3.1 mg/kg, the ED50 [1, 20] was 4.3 mg/kg and the IC50 [2] was 10 µM.

For `CCCN1CCCC2c3nc(N)sc3CCC21` (stereo in doubt; 29), the Reversal [16] was 100%, the IC50 [13] was 1.24 µM and the inhibition in vivo at 2.5 mg/kg [7] was 94%. For the same compound, the ED50 [1] was 7 mg/kg and the IC50 [2] was over 10 µM.

Work on `CN1CCc2cccc3c2[C@H]1Cc1ccc(O)c(O)c1-3` [APOMORPHINE] yielded an inhibition in vivo at 0.25 mg/kg [17] of 100%, an ED50 [6, 22] of 0.03 mg/kg and an ED50 [8, 22] of 0.07 mg/kg. It also gave an ED50 [15] of over 30 mg/kg and an ED50 [1, 20] of 6.9 mg/kg.

Work on `CCCN1CCC=C2c3nc(N)sc3CC[C@@H]21` (stereo in doubt; (-)-6) yielded an ED50 [3] of over 30 mg/kg, a Reversal [16] of 14% and an ED50 [18] of over 30 mg/kg. For the same compound, the Control [5] was 153.2%, the ED50 [6] was 2.5 mg/kg and the Inhibition [7] was 22%. For the same compound, the ED50 [8] was over 30 mg/kg, the ED50 [1] was 20.4 mg/kg and the Dose [11] was 20 mg/kg.

`CCCN1CCC2=C(C1)c1nc(N)sc1CC2` gave an IC50 [2] of over 10 µM.

In the case of `CCCN1CCCC2c3nc(N)sc3CCC21` (stereo in doubt; 28) [listing 2 of 2 here], the inhibition [12] is reported as 16%.

With `CCCN1CCC=C2c3nc(N)sc3CC[C@@H]21` (stereo in doubt; (+)-6) the ED50 [3] was 7 mg/kg, the ED50 [4] was 1.3 mg/kg and the ED50 [6] was 0.3 mg/kg. For the same compound, the Inhibition [7] was 91%, the ED50 [8] was 6.8 mg/kg and the “EPS MED” value [9] was over 30 mg/kg. The Control [19] was 52.4%, the ED50 [1] was 3.7 mg/kg and the ED50 [10] was 8.3 mg/kg. It also gave a Dose [11] of 2.5 mg/kg and an IC50 [2] of over 10 µM.

For `CCCN1CCCC(c2cccc(O)c2)C1` (single isomer, unassigned; (+)), the Reversal [16] was 58%, the ED50 [6, 22] was 3 mg/kg and the inhibition in vivo at 2.5 mg/kg [7] was 100%. The ED50 [8, 22] was 5.8 mg/kg.

Work on `Nc1nc2c(s1)CCC1NCCCC21` (stereo in doubt; 26) [listing 2 of 2 here] yielded an inhibition [12] of 14%.

With `Nc1nc2c(s1)CCC1NCCCC21` (stereo in doubt; 27) the inhibition [12] was 10%.

Reference: ChEMBL document CHEMBL1125885, “Dopamine autoreceptor agonists as potential antipsychotics. 3.6-Propyl-4,5,5a,6,7,8-hexahydrothiazolo[4,5-f]quinolin-2-amine” (J Med Chem, 1991)
